Results taken from ChEMBL document CHEMBL5724801, “EUbOPEN Chemogenomics Library - Multiplex” (2024).
Values joined by “and” are separate entries in the source; they are usually repeats but may differ in a detail not shown here. Identical values can stand only once.

Legend:
HEK-293T = assay: Multiplex assay against HEK293T; format: toxicity, cell-based; conditions: human
Method in brief: (§1)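 On a CQ1 microscope at 37°C and 5% CO2, live cells were imaged after compound addition. They had been stained at seeding with Hoechst33342, BioTracker Green Microtubule Cytoskeleton Dye, MitoTracker Red and Annexin V Alexa Fluor 680. CellPathfinder machine-learning gating assigned cells to Hoechst high-intensity objects or normal cells, normal cells to healthy, pyknosed or fragmented nuclei, and pyknosed cells to mitotic or apoptotic. Tubulin, mitochondrial-mass and membrane-permeability phenotypes are per cents of healthy-nucleus cells.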

U2OS = assay: Multiplex assay against U2OS; format: toxicity, cell-based; conditions: human; method in brief: as §1
[1] = 24 h, 10 µM, compound concentration 10 uM
[2] = 48 h, 1 µM, compound concentration 1 uM
[3] = 48 h, 10 µM, compound concentration 10 uM
[4] = 12 h, 1 µM, compound concentration 1 uM
[5] = 12 h, 10 µM, compound concentration 10 uM
[6] = 24 h, 1 µM, compound concentration 1 uM

In the case of N#Cc1c(N)nc(SCc2csc(-c3ccc(Cl)cc3)n2)c(C#N)c1-c1ccc(OCCO)cc1 [CAPADENOSON], the “Population Fragmented Nuclei (%)” value (HEK-293T; [1]) is reported as 8% and 4%, the “Population Healthy Nuclei (%)” value (HEK-293T; [1]) is reported as 68% and the “Population Hoechst High Intensity Objects (%)” value (HEK-293T; [1]) is reported as 14% and 13%. The “Population Membrane Permeable-Phenotype (%)” value (HEK-293T; [1]) was 0%, the “Population Mitochondria Different-Phenotype (%)” value (HEK-293T; [1]) was 94% and 89% and the “Population Mitotic Cells (%)” value (HEK-293T; [1]) was 34% and 26%. The “Population Normal (%)” value (HEK-293T; [1]) was 85% and 86%, the “Population Pyknosed Nuclei (%)” value (HEK-293T; [1]) was 22% and 26% and the “Population Tubulin-Different-Phenotype (%)” value (HEK-293T; [1]) was 62% and 61%. The “Total Cell Count” value (HEK-293T; [1]) was 319 and 391, the “Population Apoptotic (%)” value (HEK-293T; [2]) was 31% and 32% and the “Population Fragmented Nuclei (%)” value (HEK-293T; [2]) was 10% and 11%. The “Population Healthy Nuclei (%)” value (HEK-293T; [2]) was 79% and 80%, the “Population Hoechst High Intensity Objects (%)” value (HEK-293T; [2]) was 4% and 3% and the “Population Membrane Permeable-Phenotype (%)” value (HEK-293T; [2]) was 1% and 2%. For the same compound, the “Population Mitochondria Different-Phenotype (%)” value (HEK-293T; [2]) was 32% and 23%, the “Population Mitotic Cells (%)” value (HEK-293T; [2]) was 68% and 67% and the “Population Normal (%)” value (HEK-293T; [2]) was 95% and 96%. The “Population Pyknosed Nuclei (%)” value (HEK-293T; [2]) was 10% and 8%, the “Population Tubulin-Different-Phenotype (%)” value (HEK-293T; [2]) was 23% and 18% and the “Total Cell Count” value (HEK-293T; [2]) was 621 and 787. For the same compound, the “Population Apoptotic (%)” value (HEK-293T; [3]) was 66% and 63%, the “Population Fragmented Nuclei (%)” value (HEK-293T; [3]) was 11% and 12% and the “Population Healthy Nuclei (%)” value (HEK-293T; [3]) was 68% and 73%. The “Population Hoechst High Intensity Objects (%)” value (HEK-293T; [3]) was 12% and 10%, the “Population Membrane Permeable-Phenotype (%)” value (HEK-293T; [3]) was 0% and the “Population Mitochondria Different-Phenotype (%)” value (HEK-293T; [3]) was 89% and 88%. For the same compound, the “Population Mitotic Cells (%)” value (HEK-293T; [3]) was 33% and 36%, the “Population Normal (%)” value (HEK-293T; [3]) was 87% and 89% and the “Population Pyknosed Nuclei (%)” value (HEK-293T; [3]) was 20% and 14%. For the same compound, the “Population Tubulin-Different-Phenotype (%)” value (HEK-293T; [3]) was 67% and 64%, the “Total Cell Count” value (HEK-293T; [3]) was 406 and 423 and the “Population Apoptotic (%)” value (U2OS; [4]) was 78% and 80%. For the same compound, the “Population Fragmented Nuclei (%)” value (U2OS; [4]) was 25% and 18%, the “Population Healthy Nuclei (%)” value (U2OS; [4]) was 65% and 75% and the “Population Hoechst High Intensity Objects (%)” value (U2OS; [4]) was 5% and 1%. The “Population Membrane Permeable-Phenotype (%)” value (U2OS; [4]) was 14% and 5%, the “Population Mitochondria Different-Phenotype (%)” value (U2OS; [4]) was 4% and 2% and the “Population Mitotic Cells (%)” value (U2OS; [4]) was 21% and 20%. The “Population Normal (%)” value (U2OS; [4]) was 94% and 98%, the “Population Pyknosed Nuclei (%)” value (U2OS; [4]) was 8% and 6% and the “Population Tubulin-Different-Phenotype (%)” value (U2OS; [4]) was 10% and 1%. For the same compound, the “Total Cell Count” value (U2OS; [4]) was 236 and 150, the “Population Apoptotic (%)” value (U2OS; [5]) was 64% and 68% and the “Population Fragmented Nuclei (%)” value (U2OS; [5]) was 35% and 24%. The “Population Healthy Nuclei (%)” value (U2OS; [5]) was 40% and 56%, the “Population Hoechst High Intensity Objects (%)” value (U2OS; [5]) was 5% and 0% and the “Population Membrane Permeable-Phenotype (%)” value (U2OS; [5]) was 70% and 49%. The “Population Mitochondria Different-Phenotype (%)” value (U2OS; [5]) was 37% and 61%, the “Population Mitotic Cells (%)” value (U2OS; [5]) was 35% and 31% and the “Population Normal (%)” value (U2OS; [5]) was 94% and 99%. The “Population Pyknosed Nuclei (%)” value (U2OS; [5]) was 24% and 18%, the “Population Tubulin-Different-Phenotype (%)” value (U2OS; [5]) was 65% and 70% and the “Total Cell Count” value (U2OS; [5]) was 255 and 102. The “Population Apoptotic (%)” value (U2OS; [6]) was 87% and 61%, the “Population Fragmented Nuclei (%)” value (U2OS; [6]) was 23% and 16% and the “Population Healthy Nuclei (%)” value (U2OS; [6]) was 64% and 71%. The “Population Hoechst High Intensity Objects (%)” value (U2OS; [6]) was 3% and 0%, the “Population Membrane Permeable-Phenotype (%)” value (U2OS; [6]) was 9% and 5% and the “Population Mitochondria Different-Phenotype (%)” value (U2OS; [6]) was 4% and 2%. The “Population Normal (%)” value (U2OS; [6]) was 96% and 99%, the “Population Pyknosed Nuclei (%)” value (U2OS; [6]) was 12% and the “Population Tubulin-Different-Phenotype (%)” value (U2OS; [6]) was 6% and 2%. The “Total Cell Count” value (U2OS; [6]) was 263 and 176, the “Population Apoptotic (%)” value (U2OS; [1]) was 71% and 69% and the “Population Fragmented Nuclei (%)” value (U2OS; [1]) was 36% and 25%. For the same compound, the “Population Healthy Nuclei (%)” value (U2OS; [1]) was 37% and 49%, the “Population Hoechst High Intensity Objects (%)” value (U2OS; [1]) was 5% and 2% and the “Population Membrane Permeable-Phenotype (%)” value (U2OS; [1]) was 47% and 34%. For the same compound, the “Population Mitochondria Different-Phenotype (%)” value (U2OS; [1]) was 38% and 58%, the “Population Mitotic Cells (%)” value (U2OS; [1]) was 28% and 30% and the “Population Normal (%)” value (U2OS; [1]) was 94% and 97%. For the same compound, the “Population Pyknosed Nuclei (%)” value (U2OS; [1]) was 26% and 24%, the “Population Tubulin-Different-Phenotype (%)” value (U2OS; [1]) was 47% and 60% and the “Total Cell Count” value (U2OS; [1]) was 253 and 95. For the same compound, the “Population Apoptotic (%)” value (U2OS; [2]) was 80% and 84%, the “Population Fragmented Nuclei (%)” value (U2OS; [2]) was 23% and 12% and the “Population Healthy Nuclei (%)” value (U2OS; [2]) was 67% and 79%. The “Population Hoechst High Intensity Objects (%)” value (U2OS; [2]) was 3% and 0%, the “Population Membrane Permeable-Phenotype (%)” value (U2OS; [2]) was 9% and 6% and the “Population Mitochondria Different-Phenotype (%)” value (U2OS; [2]) was 6% and 3%. The “Population Mitotic Cells (%)” value (U2OS; [2]) was 20% and 15%, the “Population Normal (%)” value (U2OS; [2]) was 96% and 99% and the “Population Pyknosed Nuclei (%)” value (U2OS; [2]) was 8%. The “Population Tubulin-Different-Phenotype (%)” value (U2OS; [2]) was 6% and 5%, the “Total Cell Count” value (U2OS; [2]) was 355 and 220 and the “Population Apoptotic (%)” value (U2OS; [3]) was 86% and 66%. The “Population Fragmented Nuclei (%)” value (U2OS; [3]) was 44% and 30%, the “Population Healthy Nuclei (%)” value (U2OS; [3]) was 30% and 49% and the “Population Hoechst High Intensity Objects (%)” value (U2OS; [3]) was 5% and 4%. For the same compound, the “Population Membrane Permeable-Phenotype (%)” value (U2OS; [3]) was 46% and 45%, the “Population Mitochondria Different-Phenotype (%)” value (U2OS; [3]) was 31% and 45% and the “Population Mitotic Cells (%)” value (U2OS; [3]) was 13% and 33%. The “Population Normal (%)” value (U2OS; [3]) was 94% and 95%, the “Population Pyknosed Nuclei (%)” value (U2OS; [3]) was 25% and 20% and the “Population Tubulin-Different-Phenotype (%)” value (U2OS; [3]) was 37% and 50%. The “Total Cell Count” value (U2OS; [3]) was 285 and 109.
